Hits are enriched below; roughly 2.3% of the tested compounds scored in any of these assays.
GPR7 antagonist: blocks human GPR7 receptor signaling | 290,000 compounds, 1.1% hits | GPR7-expressing cells, fluorescence antagonist assay | AID 1861 | inhibition, % at 4.4 µM | P48145; in the data active = inhibition above about 16%, passing the limit was not always enough;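 note: cells stimulated with the agonist NPW; 0% = agonist with vehicle and 100% = vehicle without agonist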
Target sequence (P48145 whole entry, looked up): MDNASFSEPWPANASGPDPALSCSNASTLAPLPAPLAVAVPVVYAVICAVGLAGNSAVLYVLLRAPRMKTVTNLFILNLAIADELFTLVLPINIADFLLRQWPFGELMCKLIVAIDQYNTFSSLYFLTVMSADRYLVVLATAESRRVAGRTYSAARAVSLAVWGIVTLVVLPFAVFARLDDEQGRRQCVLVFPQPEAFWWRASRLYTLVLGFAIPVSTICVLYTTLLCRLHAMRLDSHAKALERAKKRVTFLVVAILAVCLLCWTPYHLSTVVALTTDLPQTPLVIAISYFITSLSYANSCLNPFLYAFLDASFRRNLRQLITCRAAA
ZTA counter: ZTA (EBV) inhibition in EBNA-1 counter-screen | inhibition, % at 11 µM | ZTA-DNA binding, fluorescence polarization | P03206 | 320,000 compounds, 0.15% hits; in the data active = inhibition above about 33%
Target sequence (P03206 whole entry, looked up): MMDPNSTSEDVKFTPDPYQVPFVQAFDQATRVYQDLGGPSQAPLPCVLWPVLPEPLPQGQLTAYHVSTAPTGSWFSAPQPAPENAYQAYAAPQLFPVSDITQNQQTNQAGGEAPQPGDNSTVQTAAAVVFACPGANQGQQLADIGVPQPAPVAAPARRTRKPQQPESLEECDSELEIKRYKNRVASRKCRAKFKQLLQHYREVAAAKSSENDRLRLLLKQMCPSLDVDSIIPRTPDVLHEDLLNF
HCV NS3 hel inh: blocks Hepatitis C virus NS3 helicase unwinding; NS3 helicase DNA unwinding, Cy5 molecular beacon fluorescence; inhibition, % at 10.9 µM; 290,000 compounds, 0.56% hits;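 active = inhibition above the mean of all tested compounds plus 3 SD, set per campaign, cut at about 35% in these data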;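 note: 0% = DMSO wells and 100% = thioflavine S control wells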
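assay system = NS3 helicase fragment of HCV | buffer or medium = MOPS pH 6.5, MgCl2, DTT, Tween20, BSA | timing = 60 min unwinding reaction at 25 °C after ATP addition | signal = Cy5 beacon fluorescence read at start and 1 h | read-out basis = % inhibition of unwinding | control set = low DMSO, high thioflavine S at 110 µM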
EBNA-1 inh: blocks EBNA-1 binding to DNA; AID 1950; inhibition, % at 14.8 µM; EBNA-1 DNA binding, fluorescence polarization; 300,000 compounds, 0.34% hits; in the data active = inhibition above about 28%
EBV gp42 block: inhibitors of Epstein-Barr virus glycoprotein 42; 220,000 compounds, 0.42% hits; Q1HVG2; AID 1085; inhibition, % (tested at 21.74 µM); Fluorescence polarization binding assay, mP read-out; in the data active = inhibition above about 50%
core dimer inh: HCV core protein dimerization inhibition; TR-FRET GST/Flag-core106 dimerization, 1536-well; inhibition, % at 5 µM; 300,000 compounds, 0.33% hits; AID 1899;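 active = inhibition above the mean of all tested compounds plus 3 SD, set per screening campaign, cut at about 45% in these data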
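Assay system: GST-tagged and Flag-tagged HCV core protein residues 1-106 / Times: compound-protein-antibody incubation 4 h at 22.5 °C / Signal: time-resolved FRET, ex 340 nm, em 617 and 671 nm / Evaluation: % inhibition based on acceptor/donor emission ratio / Benchmarks: wells lacking GST-core106 and wells with excess unlabelled core106 / Repeats: singlicate, one well per compound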
NS3 helicase cf: HCV NS3 helicase inhibition, confirmation assay; NS3 helicase DNA unwinding, Cy5 molecular beacon fluorescence; shares compounds with HCV NS3 hel inh; 1,600 compounds, 31% hits; AID 1943; inhibition, % at 10.9 µM;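 active = inhibition above the mean of all tested compounds plus 3 SD, cutoff set per campaign, cut at about 36% in these data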
FID counter trip: counter-screen for HCV NS3 helicase inhibitors: DNA intercalator displacement; 1,600 compounds, 4% hits; shares compounds with HCV NS3 hel inh; inhibition, % at 7.9 µM; DNA fluorescent intercalator displacement, fluorescence; in the data active = inhibition above about 37%;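 note: 0% = vehicle and 100% = reference compound; higher means more displacement of ethidium bromide from the DNA hairpin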
DNA FID DR: DNA intercalator displacement in dose response; shares compounds with HCV NS3 hel inh; IC50, µM; 120 tested, under 10 active; fluorescent intercalator displacement from DNA, fluorescence; AID 2172; call rule not given here
* marks the source's active call; other numbers are inactive results; x = no result given.

SMILES | GPR7 antagonist | ZTA counter | HCV NS3 hel inh | EBNA-1 inh | EBV gp42 block | core dimer inh | NS3 helicase cf | FID counter trip | others
CCC(C)c1ccccc1N1CC(C(=O)N2CCN(S(=O)(=O)c3ccccc3Br)CC2)CC1=O (centres undefined) | x | 7 | x | -4 | x | 3 | x | x
COc1nc(-c2ccc(C)cc2)ccc1-c1noc(-c2ccco2)n1 | -6 | 11 | 40* | 1 | x | 6 | -3 | -3
Cc1occc1-c1nnc(SCC(=O)N2CCCc3ccccc32)n1Cc1ccco1 | 4 | x | 45* | x | -2 | x | -7 | -15
O=S(=O)(Cc1noc(-c2ccc(Cl)cc2)n1)Cc1ccco1 | -7 | -9 | 52* | 1 | -13 | 0 | -11 | 0
O=C(O)CN1C(=O)/C(=C\c2cccc(OCc3ccc(Cl)cc3)c2)SC1=S | -16 | 10 | 20 | -1 | x | 15 | x | x
COc1cccc(C(=O)NCC(=O)NCc2cc(=O)n(C)c(=O)n2C)c1OC | 6 | 10 | 2 | 5 | x | 7 | x | x
COc1cccc(C(=O)COC(=O)CCCC(=O)NC2CCCCC2)c1 | -10 | 7 | 2 | 9 | x | 0 | x | x
N=c1oc2c3c4c(cc2cc1C(=O)Nc1ccccc1)CCCN4CCC3 | -4 | -16 | 13 | -2 | -67 | 39 | x | x
Cc1cc(Cl)n2c(nc3cc(F)c(F)cc32)c1C#N | 6 | x | 6 | x | -10 | x | x | x
CCn1nc(C)c(CNC(=O)CC2C(=O)NCCN2CC(C)(C)C)c1C (centres undefined) | -8 | -12 | -22 | -9 | -9 | -16 | x | x
COc1ccccc1N1CCN(/N=C/c2ccc(O)c(O)c2)CC1 | 1 | 8 | 37* | -11 | -29 | -4 | -1 | -7
Cc1ccc(C)c(Cn2nnc(C(=O)Nc3ccc4c(c3)OCCO4)c2N)c1 | x | 5 | x | -4 | x | -2 | x | x
O=C(CN1C(=O)C2CC=CCC2C1=O)NCC1COc2ccccc2O1 (centres undefined) | 21 | 2 | 85* | -7 | -3 | -5 | -19 | 6
COc1ccc(C(=O)Nc2ccc(NC(=O)c3ccccc3)cc2)cc1S(=O)(=O)N1CCOCC1 | 3 | -15 | 11 | -3 | x | -5 | x | x
Cn1ccnc1Sc1ccc(/C=N/NC(=O)c2ccccc2O)cc1[N+](=O)[O-] | -6 | -9 | 47* | 7 | -6 | -4 | -4 | 13
NC(=O)CC(NC(=O)c1ccccc1)c1ccc(NCc2ccccn2)c([N+](=O)[O-])c1 (centres undefined) | 1 | 3 | 11 | -4 | x | 9 | x | x
CN1CCN(c2ccccc2NC(=O)c2cccc(OCc3ccccc3)c2)CC1 | 18* | 8 | -38 | 0 | -9 | 4 | x | x
COC(=O)C1=C(C)N(C)C(=O)NC1c1cccc2ccccc12 (centres undefined) | -5 | -3 | 1 | -4 | x | -2 | x | x
COC(=O)c1ccc(CN2CCN(CC(C)C)C(CCO)C2)cc1 (centres undefined) | -1 | -10 | 38* | 7 | -18 | -3 | -16 | 0
NS(=O)(=O)c1ccc(CCNC(=O)c2cc3ccccc3s2)cc1 | -2 | -6 | 51* | 9 | x | -17 | -3 | -6
COc1ccc(C(=O)Nc2ccccc2C(=O)O)cc1Cl | 6 | -15 | 39* | -12 | 3 | -5 | 30 | 9
CC(=O)/C(=N/Nc1ccccc1Cl)Sc1nnc(C(O)c2ccccc2)n1-c1ccccc1 (centres undefined) | 1 | 0 | -7 | -8 | -3 | 10 | x | x
COc1ccc2c(c1)CCc1c(C(=O)Nc3c(C)nn(Cc4ccccc4)c3C)noc1-2 | -1 | -9 | 1 | 11 | -2 | 12 | x | x
Cc1ncoc1C(=O)N1CCc2c([nH]c3ccccc23)C1c1ccccc1F (centres undefined) | 17 | 8 | -4 | 1 | -3 | 0 | x | x
O=C(Nc1ccc(Oc2ccc(Cl)cc2)c(Cl)c1)c1cc(I)cc(I)c1O | -2 | -1 | 47* | 5 | x | 21 | 84* | 33
SMILES | GPR7 antagonist | ZTA counter | HCV NS3 hel inh | EBNA-1 inh | EBV gp42 block | core dimer inh | NS3 helicase cf | FID counter trip | others
CCOC(=O)CCCNC(=O)COC(=O)c1cccc(F)c1 | -10 | 7 | 0 | -4 | -13 | -1 | x | x
O=C1CC(NCc2ccc3c(c2)OCO3)C(=O)N1CCc1ccccc1 (centres undefined) | -5 | -4 | 54* | 10 | -5 | -3 | -13 | -18
CC1Sc2ccc(S(=O)(=O)CCC(=O)N3CCCC3)cc2NC1=O (centres undefined) | 7 | -6 | 16 | 2 | x | -7 | x | x
C=CCN(C(=O)CC(NC(C)=O)c1ccccc1)c1nc(-c2ccc(S(C)(=O)=O)cc2)cs1 (centres undefined) | -1 | 24 | -13 | 2 | x | 2 | x | x
COc1cc(NC(=O)CN2CCN(c3ccccc3)CC2)c(C)cc1[N+](=O)[O-] | 9 | -25 | 1 | -1 | -13 | -11 | x | x
COc1ccccc1NC(=O)C(=O)NCCC1CCCCN1S(=O)(=O)c1cccs1 (centres undefined) | x | -14 | x | 4 | x | -6 | x | x
CCCCCn1ccc(=O)c2c(C(F)(F)F)nccc21 | -5 | -4 | 1 | 1 | -11 | -2 | x | x
CCOC(=O)c1c(C)[nH]c(C(=O)OC(C)C(=O)NC2CCCCC2C)c1C (centres undefined) | x | 2 | x | x | x | x | x | x
Cc1ccc(/C=C/C(=O)c2ccccc(=O)c2O)c(C)c1 | 2 | 4 | 38* | 7 | 3 | 24 | 77* | 17 | DNA FID DR=>79
COc1cc(/C=N/NC(N)=O)cc([N+](=O)[O-])c1O | -7 | -1 | 39* | 5 | 7 | -38 | -12 | 5
O=C(O)c1cc(N2N=C(C(F)(F)F)/C(=C/C=C/c3ccco3)C2=O)ccc1Cl | -2 | x | 61* | x | -11 | x | 80* | 71*
Cc1ccc(S(=O)(=O)Nc2ccc(Br)cc2/C=N/n2cnnc2)cc1 | -19 | 16 | 36* | -3 | -8 | 2 | 38* | -8
Cc1ccc(/C=N/NC(=O)c2cccc(NC(=O)c3ccccc3C)c2)o1 | 9 | 1 | 2 | 2 | x | 9 | x | x
CCCn1c(C)cc(/C=C(\C#N)C(=O)OCC(=O)Nc2cccc(S(N)(=O)=O)c2)c1C | x | 16 | x | x | x | x | x | x
Cc1ccc(/C=C2\Oc3cc(OCC(=O)NN)ccc3C2=O)o1 | -9 | x | 39* | x | x | x | -1 | -4
C#CCSC1=C(C#N)C(c2cccs2)C(C(=O)OCC)=C(C)N1 (centres undefined) | 0 | -2 | 46* | -4 | -13 | 31 | -6 | -6
COc1ccc(CN(C(=O)Cn2nnc(-c3ccc(C)o3)n2)C(C(=O)NCC2CCCO2)c2ccco2)cc1 (centres undefined) | 8 | -2 | -1 | 8 | -12 | 6 | x | x
O=C(c1cnc(Cl)c(Cl)c1)N1CCC(Cc2ccccc2)CC1 | 0 | 15 | 37* | 7 | -25 | 9 | 4 | -36
COc1ccc(OCC(=O)N/N=C/C(C)=C/c2ccco2)c(Br)c1 | 14 | -1 | 45* | -8 | x | 3 | 5 | -6

High-throughput results as filed in PubChem BioAssay.
